PRMT1 FP inh = inhibitors of human PRMT1. recombinant PRMT1, activity-based probe fluorescence polarization. inhibition, % at 2.79 µM. Q99873. 1.3% of 370,000 active;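 active = inhibition above about 21% made by adding two undisclosed values, limit read from the data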
Target sequence (Q99873 whole entry, looked up): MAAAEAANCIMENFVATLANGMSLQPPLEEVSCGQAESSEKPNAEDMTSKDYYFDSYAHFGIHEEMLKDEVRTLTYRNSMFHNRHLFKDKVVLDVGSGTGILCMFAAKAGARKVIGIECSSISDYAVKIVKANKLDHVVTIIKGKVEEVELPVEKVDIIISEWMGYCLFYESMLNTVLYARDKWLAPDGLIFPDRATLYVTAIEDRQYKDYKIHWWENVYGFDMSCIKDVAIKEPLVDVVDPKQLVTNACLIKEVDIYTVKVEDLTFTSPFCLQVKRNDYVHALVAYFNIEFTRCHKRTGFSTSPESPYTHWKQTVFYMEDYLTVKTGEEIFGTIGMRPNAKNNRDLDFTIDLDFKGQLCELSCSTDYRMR
HTRA1 inhibitor = blocks human HTRA1 serine peptidase; Q92743; recombinant HTRA1, FP-rhodamine activity-based probe, fluorescence polarization; inhibition, % at 5.96 µM; 0.5% of 340,000 active; AID 504803; in the data active = inhibition above about 36%;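 also: 0% = enzyme with DMSO and 100% = wells lacking enzyme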
mABHD4 FP = inhibitors of mouse ABHD4; inhibition, % at 8.92 µM; purified mABHD4, FP-Rh probe fluorescence polarization; 0.54% of 370,000 active;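 active = inhibition exceeding the mean over every tested compound plus 3 SD, cut at about 30% in these data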;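 also: 0% = plate median of compound wells and 100% = S159A mutant with DMSO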
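Doses – 8.92 µM, single dose · Material – wild-type mouse ABHD4 protein · Replication – single well per compound (singlicate) · Measure – percent inhibition of probe binding, normalized to plate controls · Schedule – 45 min compound pre-incubation plus 60 min probe step, 25 °C · Detection – fluorescence polarization with parallel and perpendicular emission, 525/598 nm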
rCAG binder = r(CAG) repeat RNA binding; TO-PRO-1 dye displacement fluorescence; inhibition, % at 3 µM; 1.3% of 370,000 active;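 active = inhibition above the plate cutoff, the mean of all test compounds on that plate plus 3 SD, cut at about 35% in these data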;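 also: 0% = DMSO alone and 100% = 100 µM mitoxantrone as full dye displacement; higher means more dye released from RNA so lower well fluorescence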
SIAE primary = human SIAE inhibition, primary screen; inhibition, % at 9.66 µM; 0.69% of 370,000 active; Q9HAT2; SIAE FP-Rh probe binding, fluorescence polarization;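 active = inhibition above a cutoff: mean of compounds within the control limits plus 3 SD of those, cut at about 17% in these data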;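 also: 0% = plate median of compound wells and 100% = probe without SIAE protein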
PRMT1 confirm = confirmation of human PRMT1 inhibitors | shares compounds with PRMT1 FP inh | recombinant His-PRMT1, activity-based probe fluorescence polarization | inhibition, % at 2.79 µM | 42% of 3,300 active;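 active = mean inhibition across replicates above the hit cutoff derived for the earlier primary screen, cut at about 22% in these data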
The depositor's hits bear a star; x = no result shown. Compounds with a hit are over-represented: about 3.3% of the library has one in this group of screens.

SMILES	PRMT1 FP inh	HTRA1 inhibitor	mABHD4 FP	rCAG binder	SIAE primary	PRMT1 confirm
COc1ccc(N2C(=O)CC(NCc3cccc(F)c3)C2=O)cc1 (stereo not drawn)	55*	5	7	1	5	5
O=C(O)c1ccccc1NC(=S)NC(=O)c1sc2ccccc2c1Cl	32*	-1	0	18	0	32*
N#CC1=C(N)C(C#N)(C#N)[C@H](c2c(F)cccc2F)[C@H]2CC3(CC=C12)OCCO3	26*	-4	4	-14	0	14
O=C(Nc1ncccc1O)c1cccc(S(=O)(=O)NCc2ccccc2)c1	1	-2	-1	2	0	x
Cn1ccc2c(N3CCCCC3)cc3c(c21)C1CCC3C1 (stereo not drawn)	2	x	14	7	3	x
COc1ccc(CCC(=O)Nc2cc3c4c(c2)CCC(=O)N4CCC3)cc1	0	-2	-4	-4	6	x
N#CC1=C(N)NC(=S)C(C(N)=O)C1c1ccc(Cl)cc1Cl (stereo not drawn)	72*	-1	1	1	6	34*
O=C(/C=C\c1cn(-c2ccccc2)nc1-c1ccccc1)Nc1nccs1	-1	-15	1	5	-12	x
COc1ccc(C2OC(=O)c3ccccc3S2)cc1 (stereo not drawn)	38*	1	-9	3	-11	17
CC(NC(=O)CSC1=NCCS1)c1ccccc1 (stereo not drawn)	3	5	-1	1	-3	x
CCCCc1c(-c2ccccc2OC)ncn1CCc1ccc(Cl)cc1	-1	x	10	3	4	x
S=C1SCN(Cc2ccccn2)CN1Cc1ccco1	30*	1	6	7	9	13
COc1ccc(C2N=C(c3ccccc3)C(C)(C)N2O)cc1 (stereo not drawn)	0	3	-2	-5	3	x
Cc1nnc(SCC2=C(C(=O)O)N3C(=O)C(NC(=O)c4cccc(F)c4F)C3SC2)s1 (stereo not drawn)	59*	1	-6	24	8	29*
CCN(CC)S(=O)(=O)c1ccc(C(=O)/C=C/c2ccc(-c3ccc([N+](=O)[O-])cc3)o2)cc1	11	6	16	19	1	x
COC(=O)[C@@]1(Sc2ccc(C)cc2)CC(=O)N(C(=O)C2CC2)[C@@H]1c1ccccc1	55*	x	2	2	5	58*
COc1ccc(NC(=O)N(C)C[C@@H]2OCc3ccccc3-c3c(n(C)c4ccccc34)C(=O)N([C@H](C)CO)C[C@H]2C)c(OC)c1	-2	-5	10	7	8	x
O=CN1CCc2scc[n+]2-c2ccccc21	41*	1	4	0	-3	30*
Cn1cc(CC(=O)Nc2ccc(Nc3cccnc3)c(Br)c2)c2ccccc21	-1	x	13	9	12	x
CCC(=O)Oc1ccc2c(c1)O/C(=C\c1ccco1)C2=O	63*	x	19	-8	2	20
Cc1cc(NC(=O)Cc2cn(C)c3ccccc23)ccc1Nc1cccnc1	1	x	9	6	5	x
On1ccccc1=S	88*	-2	4	3	7	88*
COc1cccc(CNC(=O)[C@H]2CCCN2)c1	0	x	3	1	10	x
COc1cccc(C2CC(=O)N3CN(c4cccc(Cl)c4C)CSC3=C2C#N)c1OC (stereo not drawn)	29*	-16	15	15	7	54*
Cc1ccc(Cn2c(SCCN3CCCCC3)nc3c2c(=O)[nH]c(=O)n3C)cc1	33*	-6	0	0	3	46*
O=C(NC1CCCCCC1)c1ccc[nH]c1=S	49*	-1	3	4	-5	4
CCOC(=S)SCc1cn2cccc(C)c2n1	57*	5	-14	1	-5	12
O=S(=O)(c1ccccc1)n1c(CN2CCOCC2)nc2ccccc21	-7	x	-3	3	10	x
Cc1ccc2nc(-c3ccc(NC(=O)CSc4nnc(-c5ccccc5)n4Cc4ccco4)cc3)sc2c1	25*	x	-42	19	-50	19
CCN1C(=O)CC(SC2CC(=O)N(CC)C2=O)C1=O (stereo not drawn)	33*	-3	10	1	6	27*

Compound activity (PubChem BioAssay)
